From ChEMBL document CHEMBL1156051, “Synthesis and evaluation of lysophosphatidylserine analogues as inducers of mast cell degranulation. Potent activities of lysophosphatidylthreonine and its 2-deoxy derivative” (J Med Chem, 2009) come the findings set out here.

Series [1] deals with Mast cell. Description: Induction of Wistar rat peritoneal mast cell degradation assessed as concanavalin A-induced histamine release after 15 mins fluorometric assay. The class given is functional, cell-based. The conditions noted are these: 0.25 h. In short, it runs like this: (§1)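 Peritoneal mast cells at 5 × 10^4/mL in HEPES-buffered Tyrode stimulated with analogue plus 100 μg/mL concanavalin A for 15 min at 37 C. Supernatant histamine measured fluorometrically and expressed as percent of total cell histamine. Means ± SE of three independent experiments.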

The subject of series [2] is Mast cell. Description: Induction of C57BL/6 mouse peritoneal mast cell degradation assessed as concanavalin A-induced histamine release after 15 mins fluorometric assay. It counts as functional, cell-based. The following applies: C57BL/6, Mast cell, 0.25 h. In outline:
(§2)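 Peritoneal mast cells at 5 × 10^4/mL in HEPES-buffered Tyrode stimulated with analogue plus 10 μg/mL concanavalin A for 15 min at 37 C. Supernatant histamine measured fluorometrically and expressed as percent of total cell histamine. Means ± SE of three independent experiments.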

In series [3] the test system is Mast cell. Description: Induction of Wistar rat peritoneal mast cell degradation assessed as concanavalin A-induced histamine release at 0.01 to 10 uM after 15 mins fluorometric assay. The class given is functional, cell-based. In outline:
as §1

Series [4] relates to Mast cell. Description: Induction of C57BL/6 mouse peritoneal mast cell degradation assessed as concanavalin A-induced histamine release at 0.01 to 10 uM after 15 mins fluorometric assay. It counts as functional, cell-based. In outline: as §2
Series [5] can be described thus: Cytotoxicity against concanavalin A-stimulated Wistar rat peritoneal mast cells assessed as LDH release at 50 uM. The class given is cell-based.
For the next series, the system named is Mus musculus. Description: Increase in plasma histamine level in iv dosed C57BL/6 mouse after 2 mins by EIA. The class given is functional, organism-based. In short, it runs like this:
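Mice injected i.v. with analogue in PBS with 0.1% BSA; blood taken 2 min after injection and plasma histamine measured by enzyme immunoassay. Means ± SE of three independent experiments.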

The structures appear in SMILES notation. Active and inactive are the calls of the source. The rule behind the calls is not given here.

Regarding `CCCCCCCCCCCCCCCCCC(=O)OC[C@H](O)COP(=O)(O)OC[C@H](N)C(=O)O`, the figures for the EC50 with Mast cell [1] and with Mast cell [2] were 1000 nM and 70 nM, respectively.

In the case of `CCCCCCCCCCCCCCCCCC(=O)OC[C@@H](O)COP(=O)(O)O[C@@H]1CCN[C@H]1C(=O)O`, the result with Mast cell [3] and in the series on Mast cell [4] was inactive. Also, the EC50 in the series on Mast cell [1] is above 10000 nM.

Regarding `CCCCCCCCCCCCCCCCCC(=O)OCCCCCOP(=O)(O)OC[C@H](N)C(=O)O`, the result with Mast cell [3] and with Mast cell [4] was inactive. The EC50 with Mast cell [1] was above 10000 nM.

Consider `CCCCCCCCCCCCCCCCCC(=O)OC[C@@H](O)COP(=O)(O)O[C@@H]1CN[C@@H](C(=O)O)C1`, for which the result with Mast cell [3] and in the series with Mast cell [4] was inactive. Besides, the EC50 in the series on Mast cell [1] is above 10000 nM.

In the case of `CCCCCCCCCCCCCCCC(=O)OCCCOP(=O)(O)O[C@H](C)[C@H](N)C(=O)O`, the result in the series on Mast cell [3] and with Mast cell [4] was Active. Also, the EC50 in the series with Mast cell [1] is 60 nM.

Take `CCCCCCCCCCCC(=O)OC[C@@H](O)COP(=O)([O-])OCC[N+](C)(C)C` [LYSOPHOSPHATIDYLCHOLINE]: the Activity entry in series [5] is reported as “Toxic”.

As to `CCCCCCCCCCCCCCCCCC(=O)N(C)C[C@@H](O)COP(=O)(O)OC[C@H](N)C(=O)O`, the outcome with Mast cell [3] and in the series on Mast cell [4] was inactive. Also, the EC50 in the series with Mast cell [1] is 10000 nM.

For the compound `CCCCCCCCCCCCCCCCCC(=O)OC[C@@H](O)COP(=O)(O)OC[C@H](N)C(=O)OC`, the result in the series on Mast cell [3] and in the series on Mast cell [4] was inactive. For the same compound, in the series with Mast cell [1], the EC50 was above 10000 nM.

As for `CCCCCCCCCCCCCCCCCC(=O)OCCCCOP(=O)(O)OC[C@H](N)C(=O)O`, the outcome in the series with Mast cell [3] and with Mast cell [4] was inactive. The EC50 in the series with Mast cell [1] was 5000 nM.

In the case of `CCCCCCCCCCCCCCCCCC(=O)OC[C@@H](COP(=O)(O)OC[C@H](N)C(=O)O)OC`, the EC50 in the series on Mast cell [1] turned out to be 5000 nM.

As to `CCCCCCCCCCCCCCCCCC(=O)NC[C@@H](O)COP(=O)(O)OC[C@H](N)C(=O)O`, the result with Mast cell [3] and with Mast cell [4] was inactive. In addition, the EC50 in the series on Mast cell [1] turned out to be 5000 nM.

As to `CCCCCCCCCCCCCCCCCC(=O)OC[C@@H](O)COP(=O)(O)O[C@H]1CN[C@@H](C(=O)O)C1`, the outcome in the series with Mast cell [3] and with Mast cell [4] was inactive. Besides, the EC50 with Mast cell [1] is above 10000 nM.

As to `CCCCCCCCCCCCCCCCCC(=O)OCCCOP(=O)(O)OC[C@H](N)C(=O)O`, the concentration giving a half-maximal response (EC50) with Mast cell [1] was 500 nM; in the series with Mast cell [2], 40 nM.

Regarding `CCCCCCCCCCCCCCCCCC(=O)OCCOP(=O)(O)OC[C@H](N)C(=O)O`, the outcome in the series on Mast cell [3] and in the series with Mast cell [4] was inactive. Further, in the series with Mast cell [1], the EC50 was above 10000 nM.

On to `CCCCCCCCCCCCCCCCCC(=O)O[C@H](C)COP(=O)(O)OC[C@H](N)C(=O)O`, for which the concentration giving a half-maximal response (EC50) in the series on Mast cell [1] is above 10000 nM.

Regarding `CCCCCCCCCCCCCCCCCC(=O)OC[C@H](COP(=O)(O)OC[C@H](N)C(=O)O)OC`, in the series with Mast cell [1], the EC50 is 2000 nM.

For the compound `CCCCCCCCCCCC(=O)OC[C@@H](O)COP(=O)(O)O[C@H](C)[C@H](N)C(=O)O`, the concentration giving a half-maximal response (EC50) was 150 nM with Mast cell [1] and 50 nM with Mast cell [2].

Take `CCCCCCCCCCCCCCCCCC(=O)OC[C@@H](O)COP(=O)(O)OC[C@H](NC)C(=O)O`: the result with Mast cell [3] and in the series on Mast cell [4] was inactive. In the series on Mast cell [1], the EC50 was above 10000 nM.

With `CCCCCCCCCCCCCCCC(=O)OC[C@@H](O)COP(=O)(O)O[C@H](C)[C@H](N)C(=O)O`, the EC50 in the series on Mast cell [1] was determined as 40 nM; in the series with Mast cell [2], 20 nM. Further, the outcome in the series on Mus musculus was Active.
